Results of several laboratories.
Lines come from different studies, so protocols differ.
Observed: cell growth or viability

For COc1cc2c3c(n(CCCN4CCOCC4)c(=O)c2cc1OC)-c1nc2c(cc1C3=O)OCO2, the IC50 was 113 nM (MOLT-4; MTS; 72 h).
The IC50 of O=C(Nc1ccccc1)c1cc(-c2ccccc2)nc2ccc(-c3ccccc3)cc12 is reported as > 50000 nM (MIA PaCa-2; MTT; 48 h).
The IC50 of Cc1sc2c(c1C)C(c1ccc(Cl)cc1)=N[C@@H](CC(=O)NCCCCCCCCNC(=O)COc1cccc3c1C(=O)N(C1CCC(=O)NC1=O)C3=O)c1nnc(C)n1-2 (stereo partly shown) is reported as 39 nM (Jurkat; ATP luminescence; 72 h).
For C=C(F)C(=O)N1CCN(c2nc(OC[C@@H]3CCCN3C)nc3c2CCN(c2cccc4cccc(Cl)c24)C3)C[C@@H]1CC#N, the IC50 was 56.5 nM (MIA PaCa-2; ATP luminescence).
CCNCCCn1c2c(c3cc(OC)c(OC)cc3c1=O)C(=O)c1cc3c(nc1-2)OCO3 has an IC50 of 141 nM (KMS-27; MTS; 72 h).
COc1ccc(-c2cc(C(=O)Nc3ccccc3)c3cc(-c4cccs4)ccc3n2)cc1 gave an IC50 of > 50000 nM (MIA PaCa-2; MTT; 48 h).
C=CC(=O)N1CCN(c2nc(=O)n(-c3c(C)ccnc3C(C)C)c3nc(-c4c(O)cccc4F)c(F)cc23)[C@@H](C)C1 has an IC50 of 46.3 nM (SW837; ATP luminescence).
With C[C@H](CCC(=O)O)[C@H]1CC[C@H]2[C@@H]3CC[C@@H]4C[C@H](O)CC[C@]4(C)[C@H]3CC[C@]12C the IC50 was 66000 nM (LNCaP; MTT; 72 h).
COc1ccc(F)cc1-c1ccc2nc(-c3ccc(F)cc3)cc(C(=O)Nc3ccccc3)c2c1 gave an IC50 of > 50000 nM (MIA PaCa-2; MTT; 48 h).
COc1cc2c3c(n(CCCNCCO)c(=O)c2cc1OC)-c1nc2c(cc1C3=O)OCO2 gave an IC50 of 12 nM (MOLT-4; MTS; 72 h).
With COc1cccc2c1C(=O)c1c(O)c3c(c(O)c1C2=O)C[C@@](O)(C(=O)CO)C[C@@H]3O[C@H]1C[C@H](N)[C@H](O)[C@H](C)O1 the IC50 was 25300 nM (MIA PaCa-2; MTT; 48 h).
With Nc1ccc(/C=C/C(=O)N2CCc3c(oc4c(-c5ccc(F)cc5)cc(-c5ccc(C(=O)N6CCOCC6)nn5)cc34)C2)cn1 the IC50 was 460 nM (MIA PaCa-2; CCK-8; 72 h).
COc1ccc(-c2cc(C(=O)Nc3ccccc3)c3cc(-c4ccccc4)ccc3n2)cc1 has an IC50 of 48300 nM (MIA PaCa-2; MTT; 48 h).
With Nc1ccc(/C=C/C(=O)N2CCc3c(oc4c(-c5ccc(F)cc5)cc(-c5ccc(C(=O)N6CCC(F)(F)CC6)cc5F)cc34)C2)cn1 the IC50 was 2660 nM (MIA PaCa-2; CCK-8; 72 h).
For COc1cc2c3c(n(CCCNC(C)C)c(=O)c2cc1OC)-c1nc2c(cc1C3=O)OCO2, the IC50 was 19 nM (MOLT-4; MTS; 72 h).
The IC50 of Nc1ccc(/C=C/C(=O)N2CCc3c(oc4c(-c5ccc(F)cc5)cc(-c5ncc(C(=O)N6CCC(F)(F)CC6)cn5)cc34)C2)cn1 is reported as 4460 nM (MIA PaCa-2; CCK-8; 72 h).
For COc1cc2c3c(n(CCCn4ccnc4)c(=O)c2cc1OC)-c1nc2c(cc1C3=O)OCO2, the IC50 was 43 nM (MOLT-4; MTS; 72 h).
For Nc1ccc(/C=C/C(=O)N2CCc3c(oc4c(-c5ccc(F)cc5)cc(-c5cnc(C(=O)N6CCC(F)(F)CC6)nc5)cc34)C2)cn1, the IC50 was 1360 nM (MIA PaCa-2; CCK-8; 72 h).
For COc1ccc(F)cc1-c1ccc2nc(-c3ccccc3)cc(C(=O)Nc3ccccc3)c2c1, the IC50 was > 50000 nM (MIA PaCa-2; MTT; 48 h).
